Values after ≈ are worked out from the molar mass of the structure shown.
Tests used:
Type in all cases: functional
[1] = tested on: Staphylococcus haemolyticus; assay: Antimicrobial activity against methicillin-susceptible coagulase-negative Staphylococcus haemolyticus after 24 hrs by broth microdilution method
Method in brief: (§1)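 Clinical isolates came from blood, body fluids, genital secretions, pus or sputum, identified conventionally or by Vitek. MICs were run by CLSI M7-A6 broth microdilution in Mueller-Hinton broth with 5 × 10^5 CFU/ml inoculum. Agents were twofold serially diluted, starting from 10% DMSO. Drug-free and uninoculated controls were included. Plates were incubated aerobically at 37°C for 24 h; MIC is the lowest concentration giving no visible growth.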

[2] = tested on: Staphylococcus epidermidis; assay: Antimicrobial activity against methicillin-susceptible coagulase-negative Staphylococcus epidermidis after 24 hrs by broth microdilution method; method in brief: as §1
Staphylococcus simulans [3] = assay: Antimicrobial activity against methicillin-susceptible coagulase-negative Staphylococcus simulans assessed as resistant isolates after 24 hrs by broth microdilution method
[4] = tested on: Staphylococcus haemolyticus; assay: Antimicrobial activity against methicillin-resistant coagulase-negative Staphylococcus haemolyticus assessed as intermediate resistant isolates after 24 hrs by broth microdilution method
Staphylococcus hominis [5] = assay: Antimicrobial activity against methicillin-susceptible coagulase-negative Staphylococcus hominis assessed as intermediate resistant isolates after 24 hrs by broth microdilution method; details: pooled result: one value given for 5 cell lines, strains, targets or settings
Staphylococcus simulans [6] = assay: Antimicrobial activity against methicillin-resistant coagulase-negative Staphylococcus simulans assessed as susceptible isolates after 24 hrs by broth microdilution method
Staphylococcus aureus [7] = assay: Antimicrobial activity against methicillin-resistant Staphylococcus aureus assessed as susceptible isolates after 24 hrs by broth microdilution method
Staphylococcus simulans [8] = assay: Antimicrobial activity against methicillin-resistant coagulase-negative Staphylococcus simulans after 24 hrs by broth microdilution method; method in brief: as §1
Staphylococcus hominis [9] = assay: Antimicrobial activity against methicillin-susceptible coagulase-negative Staphylococcus hominis after 24 hrs by broth microdilution method; method in brief: as §1
Staphylococcus aureus [10] = assay: Antimicrobial activity against methicillin-resistant Staphylococcus aureus assessed as resistant isolates after 24 hrs by broth microdilution method
[11] = tested on: Staphylococcus haemolyticus; assay: Antimicrobial activity against methicillin-resistant coagulase-negative Staphylococcus haemolyticus assessed as susceptible isolates after 24 hrs by broth microdilution method
Mammaliicoccus sciuri [12] = assay: Antimicrobial activity against methicillin-resistant coagulase-negative Staphylococcus sciuri assessed as susceptible isolates after 24 hrs by broth microdilution method
Mammaliicoccus sciuri [13] = assay: Bactericidal activity against methicillin-resistant coagulase-negative Staphylococcus sciuri after 24 hrs by plate counting method; details: for MBC: Mammaliicoccus sciuri, 24 h
Method in brief: (§2)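 Clinical staphylococcal isolates from patient body fluids, blood, genital secretions, pus or sputum; species by conventional methods or Vitek. Twofold dilutions in Mueller-Hinton broth, inoculum 5 × 10^5 CFU/ml, 37°C aerobic 24 h (CLSI M7-A6 microdilution). About 100 μl from each well without visible growth spread on MHA; 37°C 24 h. MBC = lowest concentration giving no growth on agar.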

Staphylococcus aureus [14] = assay: Antimicrobial activity against methicillin-susceptible Staphylococcus aureus assessed as intermediate resistant isolates after 24 hrs by broth microdilution method
[15] = tested on: Staphylococcus epidermidis; assay: Antimicrobial activity against methicillin-resistant coagulase-negative Staphylococcus epidermidis after 24 hrs by broth microdilution method; method in brief: as §1
[16] = tested on: Staphylococcus haemolyticus; assay: Antimicrobial activity against methicillin-resistant coagulase-negative Staphylococcus haemolyticus assessed as resistant isolates after 24 hrs by broth microdilution method
Staphylococcus hominis [17] = assay: Antimicrobial activity against methicillin-susceptible coagulase-negative Staphylococcus hominis assessed as susceptible isolates after 24 hrs by broth microdilution method
[18] = tested on: Staphylococcus haemolyticus; assay: Bactericidal activity against methicillin-resistant coagulase-negative Staphylococcus haemolyticus after 24 hrs by plate counting method; details: for MBC: Staphylococcus haemolyticus, 24 h
[19] = tested on: Staphylococcus epidermidis; assay: Antimicrobial activity against methicillin-resistant coagulase-negative Staphylococcus epidermidis assessed as resistant isolates after 24 hrs by broth microdilution method
Staphylococcus hominis [20] = assay: Bactericidal activity against methicillin-susceptible coagulase-negative Staphylococcus hominis after 24 hrs by plate counting method; details: for MBC: Staphylococcus hominis, 24 h; method in brief: as §2
Staphylococcus simulans [21] = assay: Bactericidal activity against methicillin-resistant coagulase-negative Staphylococcus simulans after 24 hrs by plate counting method; details: for MBC: Staphylococcus simulans, 24 h; method in brief: as §2
Staphylococcus simulans [22] = assay: Antimicrobial activity against methicillin-susceptible coagulase-negative Staphylococcus simulans assessed as susceptible isolates after 24 hrs by broth microdilution method
Method in brief: (§3)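 Clinical isolates from blood, body fluids, pus, sputum or genital secretions, identified conventionally or by Vitek, were tested alongside ATCC 29213 and ATCC 12228 controls. CLSI M7-A6 broth microdilution in Mueller-Hinton broth used twofold dilutions from a 10% DMSO solution and 5 × 10^5 CFU/ml inoculum. Drug-free and uninoculated wells served as controls; incubation was aerobic at 37°C for 24 h. MIC was the lowest concentration with no visible growth.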

Staphylococcus hominis [23] = assay: Antimicrobial activity against methicillin-resistant coagulase-negative Staphylococcus hominis after 24 hrs by broth microdilution method; method in brief: as §1
[24] = tested on: Staphylococcus haemolyticus; assay: Bactericidal activity against methicillin-susceptible coagulase-negative Staphylococcus haemolyticus after 24 hrs by plate counting method; details: for MBC: Staphylococcus haemolyticus, 24 h; method in brief: as §2
Mammaliicoccus sciuri [25] = assay: Antimicrobial activity against methicillin-resistant coagulase-negative Staphylococcus sciuri assessed as resistant isolates after 24 hrs by broth microdilution method
Staphylococcus aureus [26] = assay: Antimicrobial activity against methicillin-susceptible Staphylococcus aureus assessed as susceptible isolates after 24 hrs by broth microdilution method
Staphylococcus hominis [27] = assay: Bactericidal activity against methicillin-resistant coagulase-negative Staphylococcus hominis after 24 hrs by plate counting method; details: for MBC: Staphylococcus hominis, 24 h
[28] = tested on: Staphylococcus epidermidis; assay: Antimicrobial activity against methicillin-susceptible coagulase-negative Staphylococcus epidermidis assessed as susceptible isolates after 24 hrs by broth microdilution method
Staphylococcus aureus [29] = assay: Antimicrobial activity against methicillin-susceptible Staphylococcus aureus after 24 hrs by broth microdilution method; method in brief: as §1
[30] = tested on: Staphylococcus haemolyticus; assay: Antimicrobial activity against methicillin-susceptible coagulase-negative Staphylococcus haemolyticus assessed as susceptible isolates after 24 hrs by broth microdilution method
[31] = tested on: Staphylococcus epidermidis; assay: Antimicrobial activity against methicillin-susceptible coagulase-negative Staphylococcus epidermidis assessed as resistant isolates after 24 hrs by broth microdilution method
[32] = tested on: Staphylococcus epidermidis; assay: Bactericidal activity against methicillin-resistant coagulase-negative Staphylococcus epidermidis after 24 hrs by plate counting method; details: for MBC: Staphylococcus epidermidis, 24 h
Staphylococcus simulans [33] = assay: Bactericidal activity against methicillin-susceptible coagulase-negative Staphylococcus simulans after 24 hrs by plate counting method; details: for MBC: Staphylococcus simulans, 24 h; method in brief: as §2
Mammaliicoccus sciuri [34] = assay: Antimicrobial activity against methicillin-susceptible coagulase-negative Staphylococcus sciuri assessed as susceptible isolates after 24 hrs by broth microdilution method; method in brief: as §3
[35] = tested on: Staphylococcus epidermidis; assay: Antimicrobial activity against methicillin-resistant coagulase-negative Staphylococcus epidermidis assessed as intermediate resistant isolates after 24 hrs by broth microdilution method
Staphylococcus aureus [36] = assay: Antimicrobial activity against methicillin-resistant Staphylococcus aureus after 24 hrs by broth microdilution method; method in brief: as §1

## C[C@H]1COc2c(N3CCN(C)CC3)c(F)cc3c(=O)c(C(=O)O)cn1c23.C[C@H]1COc2c(N3CCN(C)CC3)c(F)cc3c(=O)c(C(=O)O)cn1c23.O [LEVOFLOXACIN]
[1]
  MIC: 0.25 µg/mL
  MIC50: 0.25 µg/mL
  MIC90: 0.5 µg/mL
[2]
  MIC: 0.25 µg/mL
  MIC50: 0.25 µg/mL
  MIC90: 0.5 µg/mL
Staphylococcus simulans [3]
  Activity: 4%
[4]
  Activity: 15%
Staphylococcus hominis [5]
  Activity: 0%
Staphylococcus simulans [6]
  Activity: 15%
Staphylococcus aureus [7]
  Activity: 18%
Staphylococcus simulans [8]
  MIC: 0.25 µg/mL
  MIC50: 0.25 µg/mL
  MIC90: 4 µg/mL
Staphylococcus hominis [9]
  MIC: 0.25 µg/mL
  MIC50: 0.25 µg/mL
  MIC90: 0.5 µg/mL
Staphylococcus aureus [10]
  Activity: 82%
[11]
  Activity: 26%
Mammaliicoccus sciuri [12]
  Activity: 15%
Mammaliicoccus sciuri [13]
  MBC50: 4 µg/mL
  MBC90: 16 µg/mL
  MBC: 0.5 µg/mL
Staphylococcus aureus [14]
  Activity: 4%
[15]
  MIC: 0.25 µg/mL
  MIC50: 0.25 µg/mL
  MIC90: 4 µg/mL
[16]
  Activity: 59%
Staphylococcus hominis [17]
  Activity: 96%
[18]
  MBC50: 4 µg/mL
  MBC90: 16 µg/mL
  MBC: 0.5 µg/mL
[19]
  Activity: 59%
Staphylococcus hominis [20]
  MBC50: 1 µg/mL
  MBC90: 4 µg/mL
  MBC: 0.5 µg/mL
Staphylococcus simulans [21]
  MBC50: 4 µg/mL
  MBC90: 16 µg/mL
  MBC: 0.5 µg/mL
Staphylococcus simulans [22]
  Activity: 96%
Staphylococcus hominis [23]
  MIC: 0.25 µg/mL
  MIC50: 0.25 µg/mL
  MIC90: 4 µg/mL
[24]
  MBC50: 1 µg/mL
  MBC90: 4 µg/mL
  MBC: 0.5 µg/mL
Mammaliicoccus sciuri [25]
  Activity: 59%
Staphylococcus aureus [26]
  Activity: 81%
Staphylococcus hominis [27]
  MBC50: 4 µg/mL
  MBC90: 16 µg/mL
  MBC: 0.5 µg/mL
[28]
  Activity: 96%
Staphylococcus aureus [29]
  MIC: 0.125 µg/mL
  MIC50: 0.125 µg/mL
  MIC90: 8 µg/mL
[30]
  Activity: 96%
[31]
  Activity: 4%
[32]
  MBC50: 4 µg/mL
  MBC90: 16 µg/mL
  MBC: 0.5 µg/mL
Staphylococcus simulans [33]
  MBC50: 1 µg/mL
  MBC90: 4 µg/mL
  MBC: 0.5 µg/mL
Mammaliicoccus sciuri [34]
  Activity: 96%
[35]
  Activity: 15%
Staphylococcus aureus [36]
  MIC50: 8 µg/mL
  MIC90: 128 µg/mL

## CN[C@H](CC(C)C)C(=O)N[C@H]1C(=O)N[C@@H](CC(N)=O)C(=O)N[C@H]2C(=O)N[C@H]3C(=O)N[C@H](C(=O)N[C@H](C(=O)O)c4cc(O)cc(O)c4-c4cc3ccc4O)[C@H](O)c3ccc(c(Cl)c3)Oc3cc2cc(c3O[C@@H]2O[C@H](CO)[C@@H](O)[C@H](O)[C@H]2O[C@H]2C[C@](C)(N)[C@H](O)[C@H](C)O2)Oc2ccc(cc2Cl)[C@H]1O [VANCOMYCIN]
[1]
  MIC50: 0.25 µg/mL (≈ 0.173 µM)
  MIC90: 1 µg/mL (≈ 0.69 µM)
[2]
  MIC50: 0.25 µg/mL (≈ 0.173 µM)
  MIC90: 1 µg/mL (≈ 0.69 µM)
Staphylococcus simulans [3]
  Activity: 12%
[4]
  Activity: 0%
Staphylococcus hominis [5]
  Activity: 0%
Staphylococcus simulans [6]
  Activity: 0%
Staphylococcus aureus [7]
  Activity: 100%
Staphylococcus simulans [8]
  MIC: 0.125 µg/mL (≈ 0.0863 µM)
  MIC50: 0.125 µg/mL (≈ 0.0863 µM)
  MIC90: 2 µg/mL (≈ 1.38 µM)
Staphylococcus hominis [9]
  MIC50: 0.25 µg/mL (≈ 0.173 µM)
  MIC90: 1 µg/mL (≈ 0.69 µM)
Staphylococcus aureus [10]
  Activity: 0%
[11]
  Activity: 100%
Mammaliicoccus sciuri [12]
  Activity: 0%
Mammaliicoccus sciuri [13]
  MBC50: 2 µg/mL (≈ 1.38 µM)
  MBC90: 4 µg/mL (≈ 2.76 µM)
  MBC: 0.5 µg/mL (≈ 0.345 µM)
Staphylococcus aureus [14]
  Activity: 0%
[15]
  MIC: 0.125 µg/mL (≈ 0.0863 µM)
  MIC50: 0.125 µg/mL (≈ 0.0863 µM)
  MIC90: 2 µg/mL (≈ 1.38 µM)
[16]
  Activity: 0%
Staphylococcus hominis [17]
  Activity: 100%
[18]
  MBC50: 2 µg/mL (≈ 1.38 µM)
  MBC90: 4 µg/mL (≈ 2.76 µM)
  MBC: 0.5 µg/mL (≈ 0.345 µM)
[19]
  Activity: 0%
Staphylococcus hominis [20]
  MBC50: 1 µg/mL (≈ 0.69 µM)
  MBC90: 4 µg/mL (≈ 2.76 µM)
  MBC: 0.125 µg/mL (≈ 0.0863 µM)
Staphylococcus simulans [21]
  MBC50: 2 µg/mL (≈ 1.38 µM)
  MBC90: 4 µg/mL (≈ 2.76 µM)
  MBC: 0.5 µg/mL (≈ 0.345 µM)
Staphylococcus simulans [22]
  Activity: 100%
Staphylococcus hominis [23]
  MIC: 0.125 µg/mL (≈ 0.0863 µM)
  MIC50: 0.125 µg/mL (≈ 0.0863 µM)
  MIC90: 2 µg/mL (≈ 1.38 µM)
[24]
  MBC50: 1 µg/mL (≈ 0.69 µM)
  MBC90: 4 µg/mL (≈ 2.76 µM)
  MBC: 0.125 µg/mL (≈ 0.0863 µM)
Mammaliicoccus sciuri [25]
  Activity: 0%
Staphylococcus aureus [26]
  Activity: 100%
Staphylococcus hominis [27]
  MBC50: 2 µg/mL (≈ 1.38 µM)
  MBC90: 4 µg/mL (≈ 2.76 µM)
  MBC: 0.5 µg/mL (≈ 0.345 µM)
[28]
  Activity: 100%
Staphylococcus aureus [29]
  MIC50: 0.25 µg/mL (≈ 0.173 µM)
  MIC90: 0.5 µg/mL (≈ 0.345 µM)
[30]
  Activity: 100%
[31]
  Activity: 0%
[32]
  MBC50: 2 µg/mL (≈ 1.38 µM)
  MBC90: 4 µg/mL (≈ 2.76 µM)
  MBC: 0.5 µg/mL (≈ 0.345 µM)
Staphylococcus simulans [33]
  MBC50: 1 µg/mL (≈ 0.69 µM)
  MBC90: 4 µg/mL (≈ 2.76 µM)
  MBC: 0.125 µg/mL (≈ 0.0863 µM)
Mammaliicoccus sciuri [34]
  Activity: 100%
[35]
  Activity: 0%
Staphylococcus aureus [36]
  MIC50: 0.5 µg/mL (≈ 0.345 µM)
  MIC90: 0.5 µg/mL (≈ 0.345 µM)

From ChEMBL document CHEMBL1649231, “In vitro activities of panduratin A against clinical Staphylococcus strains” (2009)
